Results of several laboratories.
Target: Prostaglandin G/H synthase 2 (PTGS2, Homo sapiens, UniProt P35354)
Observed: enzyme activity
Action: inhibitor
Residues used in one study (P35354 18-604): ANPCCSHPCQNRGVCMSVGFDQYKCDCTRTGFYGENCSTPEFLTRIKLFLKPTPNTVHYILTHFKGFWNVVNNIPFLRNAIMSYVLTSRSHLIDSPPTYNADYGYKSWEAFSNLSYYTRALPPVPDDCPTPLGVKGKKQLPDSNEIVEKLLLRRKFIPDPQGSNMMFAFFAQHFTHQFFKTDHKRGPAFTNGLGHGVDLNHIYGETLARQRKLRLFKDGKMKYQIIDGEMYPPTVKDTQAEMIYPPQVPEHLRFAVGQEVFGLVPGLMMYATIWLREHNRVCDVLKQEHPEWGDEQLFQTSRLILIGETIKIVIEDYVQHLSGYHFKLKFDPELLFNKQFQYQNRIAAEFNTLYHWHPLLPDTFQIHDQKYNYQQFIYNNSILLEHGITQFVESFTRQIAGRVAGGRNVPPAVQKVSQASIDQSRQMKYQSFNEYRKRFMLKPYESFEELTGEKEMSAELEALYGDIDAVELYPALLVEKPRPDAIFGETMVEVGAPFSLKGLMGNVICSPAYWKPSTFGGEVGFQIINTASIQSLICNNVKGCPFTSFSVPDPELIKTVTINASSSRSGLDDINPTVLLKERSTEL

| SMILES | test | setting | quantity | value |
| --- | --- | --- | --- | --- |
| Nc1ncc(-c2nc(N3CCOCC3)nc(N3CCOCC3)n2)c(C(F)F)n1 | – | 10 µM | remaining activity | 99% |
| Clc1ccc2c(C3CCN(CCc4c[nH]c5ccccc45)CC3)c[nH]c2c1 | – | 10 µM | inhibition | 79% |
| COc1ccc(-c2ccc(N)cc2-c2nc3ccccc3s2)cc1 | absorbance | 10 µM | inhibition | 10.3% |
| C[C@H](C(=O)N[C@H]1COc2ccccc2[C@@H]1S(C)(=O)=O)c1ccc(F)cc1 | – | 10 µM | inhibition | -27% |
| COCc1c(-c2cc3cc(C)cc(OC)c3s2)c2c(N)ncnn2c1CN1CCNC(=O)C1 | – | 10 µM | inhibition | 6% |
| Cc1ncc(C)n2nc(/C=C/c3nc(N4CCCC4)cc(N4CCOCC4)n3)nc12 | – | 10 µM | inhibition | 0% |
| Cc1ccc(-c2nc3ccccc3s2)c(-c2ccc(S(C)(=O)=O)cc2)c1 | absorbance | 10 µM | inhibition | 72% |
| c1ccc(C(NCCNC(c2ccccc2)c2ccccc2)c2ccccc2)cc1 | – | 10 µM | inhibition | 0% |
| NS(=O)(=O)c1ccc(-c2ncccc2-c2nc3ccccc3s2)cc1 | absorbance | 10 µM | inhibition | 88.5% |
| O=C(Nc1cccnn1)N1CCN([C@@H]2CCOc3cc(C(F)(F)F)ccc32)CC1 | – | 20 µM | inhibition | -2% |
